In one data set the test system is Plasmodium falciparum. The experiment in a line: Antimalarial activity against Plasmodium falciparum K1. In kind it is functional, organism-based. The method in brief:
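P. falciparum K1 (multidrug-resistant strain) tested by microculture radioisotope technique; IC50 determined. Dihydroartemisinin used as reference standard.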

The subject of the next data set is KB. Kind of data set: Cytotoxicity against human KB cells. It is filed as cell-based. Particulars: for Activity: human, kb. The method in brief: (§1)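 Colorimetric cytotoxicity assay on KB (oral human epidermoid carcinoma), BC (human breast cancer) and Vero (African green monkey kidney fibroblast) cells; IC50 determined, Vero tested up to 67 µM (50 µg/mL). Ellipticine used as reference standard.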

Data set [1] can be described thus: Cytotoxicity against human BC cells. Particulars: for Activity: human, bc. In kind it is cell-based. The method in brief:
as §1

The test system of another data set is Vero. Kind of data set: Cytotoxicity against African green monkey Vero cells upto 67 uM. It is filed as cell-based. Particulars: chlorocebus sabaeus. The method in brief:
as §1

Among the data in ChEMBL document CHEMBL1142099, “Paecilodepsipeptide A, an antimalarial and antitumor Cyclohexadepsipeptide from the insect pathogenic fungus Paecilomyces cinnamomeus BCC 9616” (J Nat Prod, 2007) are Activity and IC50 values, retold here.

Calls of active or inactive are those of the source. The rule behind the calls is not given here.

`COC(=O)[C@@H](Cc1ccc(OCC=C(C)C)cc1)NC(=O)[C@@H](C)NC(=O)[C@@H](Cc1ccc(O)cc1)NC(=O)CNC(=O)[C@H](C)NC(=O)[C@@H](O)Cc1ccccc1` [PAECILODEPSIPEPTIDE C]: the result in the data set on Plasmodium falciparum was inactive. Moreover, the Activity entry (with KB; in data set [1]; in the data set on Vero) was “Not Active” throughout.
A word on the IC50: it is the midpoint of a concentration-inhibition curve. Turning to `CC(C)=CCOc1ccc(C[C@H]2NC(=O)[C@@H](C)NC(=O)[C@@H](Cc3ccc(O)cc3)NC(=O)CNC(=O)[C@H](C)NC(=O)[C@H](Cc3ccccc3)OC2=O)cc1` [PAECILODEPSIPEPTIDE A], the IC50 amounted to 4.9 µM with Plasmodium falciparum; 5.9 µM in the data set with KB (Homo sapiens, KB); 6.6 µM in data set [1] (Homo sapiens, BC). The Activity entry in the data set with Vero is “Not Active”.
On to `CC(C)=CCOc1ccc(C[C@@H](NC(=O)[C@@H](C)NC(=O)[C@@H](Cc2ccc(O)cc2)NC(=O)CNC(=O)[C@H](C)NC(=O)[C@@H](O)Cc2ccccc2)C(=O)O)cc1` [PAECILODEPSIPEPTIDE B], for which the outcome in the data set on Plasmodium falciparum was inactive. The Activity entry (in the data set on KB; in data set [1]; with Vero) was “Not Active” throughout.
